pKi: −log10 of the molar value.
What was measured:
[1] = Half-life of washout rate of radioactivity from the cerebellum.; type: ADME, tissue-based
In short: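 Rats received the 11C tracer by tail vein (3-30 MBq, 350-450 ng, buffered saline), 3 per time point. Cerebellar radioactivity (%ID/g) was followed over time after injection, and the half-life of its washout was derived from that time course.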

[2] = Log P at pH 7.4; type: physicochemical; settings: buffer, read-out: logD
In short: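 Partition of the radiolabelled compound between 1-octanol and 0.02 M phosphate buffer at pH 7.4.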

[3] = species on record: Rattus norvegicus; assay: Biodistribution of radioactivity in rat thalamus upon Tail-Vein injection of [11C]-labeled compound after 15 min; type: ADME, organism-based; settings: in vivo, iv, 0.25 h
[4] = species on record: Rattus norvegicus; assay: Biodistribution of radioactivity in rat thalamus upon Tail-Vein injection of [11C]-labeled compound after 30 min; type: ADME, organism-based; settings: in vivo, iv, 0.5 h
[5] = species on record: Rattus norvegicus; assay: Biodistribution of radioactivity in rat blood upon Tail-Vein injection of [11C]-labeled compound after 15 min; type: ADME, organism-based; settings: in vivo, iv, 0.25 h
[6] = species on record: Rattus norvegicus; assay: Biodistribution of radioactivity in rat blood upon Tail-Vein injection of [11C]-labeled compound after 30 min upon; type: ADME, organism-based; settings: in vivo, iv, 0.5 h
[7] = species on record: Rattus norvegicus; assay: Biodistribution of radioactivity in rat blood upon Tail-Vein injection of [11C]-labeled compound after 5 min; type: ADME, organism-based; settings: in vivo, iv
[8] = species on record: Rattus norvegicus; assay: Biodistribution of radioactivity in rat blood upon Tail-Vein injection of [11C]-labeled compound after 60 min; type: ADME, organism-based; settings: in vivo, iv, 1 h
[9] = species on record: Rattus norvegicus; assay: Biodistribution of radioactivity in rat cerebellum upon Tail-Vein injection of [11C]-labeled compound after 15 min; type: ADME, organism-based; settings: in vivo, iv, 0.25 h
[10] = species on record: Rattus norvegicus; assay: Biodistribution of radioactivity in rat cerebellum upon Tail-Vein injection of [11C]-labeled compound after 30 min; type: ADME, organism-based; settings: in vivo, iv, 0.5 h
[11] = species on record: Rattus norvegicus; assay: Biodistribution of radioactivity in rat cerebellum upon Tail-Vein injection of [11C]-labeled compound after 5 min; type: ADME, organism-based; settings: in vivo, iv
[12] = species on record: Rattus norvegicus; assay: Biodistribution of radioactivity in rat cerebellum upon Tail-Vein injection of [11C]-labeled compound after 60 min; type: ADME, organism-based; settings: in vivo, iv, 1 h
[13] = species on record: Rattus norvegicus; assay: Biodistribution of radioactivity in rat cortex upon Tail-Vein injection of [11C]-labeled compound after 15 min; type: ADME, organism-based; settings: in vivo, iv, 0.25 h
[14] = species on record: Rattus norvegicus; assay: Biodistribution of radioactivity in rat cortex upon Tail-Vein injection of [11C]-labeled compound after 30 min; type: ADME, organism-based; settings: in vivo, iv, 0.5 h
[15] = species on record: Rattus norvegicus; assay: Biodistribution of radioactivity in rat thalamus upon Tail-Vein injection of [11C]-labeled compound after 5 min; type: ADME, organism-based; settings: in vivo, iv
[16] = species on record: Rattus norvegicus; assay: Biodistribution of radioactivity in rat cortex upon Tail-Vein injection of [11C]-labeled compound after 5 min; type: ADME, organism-based; settings: in vivo, iv
[17] = species on record: Rattus norvegicus; assay: Biodistribution of radioactivity in rat cortex upon Tail-Vein injection of [11C]-labeled compound after 60 min; type: ADME, organism-based; settings: in vivo, iv, 1 h
[18] = species on record: Rattus norvegicus; assay: Biodistribution of radioactivity in rat hippocampus upon Tail-Vein injection of [11C]-labeled compound after 15 min; type: ADME, organism-based; settings: in vivo, iv, 0.25 h
[19] = species on record: Rattus norvegicus; assay: Biodistribution of radioactivity in rat hippocampus upon Tail-Vein injection of [11C]-labeled compound after 30 min; type: ADME, organism-based; settings: in vivo, iv, 0.5 h
[20] = species on record: Rattus norvegicus; assay: Biodistribution of radioactivity in rat hippocampus upon Tail-Vein injection of [11C]-labeled compound after 5 min; type: ADME, organism-based; settings: in vivo, iv
[21] = species on record: Rattus norvegicus; assay: Biodistribution of radioactivity in rat hippocampus upon Tail-Vein injection of [11C]-labeled compound after 60 min; type: ADME, organism-based; settings: in vivo, iv, 1 h
[22] = species on record: Rattus norvegicus; assay: Biodistribution of radioactivity in rat hypothalamus upon Tail-Vein injection of [11C]-labeled compound after 15 min; type: ADME, organism-based; settings: in vivo, iv, 0.25 h
[23] = species on record: Rattus norvegicus; assay: Biodistribution of radioactivity in rat hypothalamus upon Tail-Vein injection of [11C]-labeled compound after 30 min; type: ADME, organism-based; settings: in vivo, iv, 0.5 h
[24] = species on record: Rattus norvegicus; assay: Biodistribution of radioactivity in rat hypothalamus upon Tail-Vein injection of [11C]-labeled compound after 5 min; type: ADME, organism-based; settings: in vivo, iv
[25] = species on record: Rattus norvegicus; assay: Biodistribution of radioactivity in rat hypothalamus upon Tail-Vein injection of [11C]-labeled compound after 60 min; type: ADME, organism-based; settings: in vivo, iv, 1 h
[26] = species on record: Rattus norvegicus; assay: Biodistribution of radioactivity in rat striatum upon Tail-Vein injection of [11C]-labeled compound after 15 min; type: ADME, organism-based; settings: in vivo, iv, 0.25 h
[27] = species on record: Rattus norvegicus; assay: Biodistribution of radioactivity in rat striatum upon Tail-Vein injection of [11C]-labeled compound after 30 min; type: ADME, organism-based; settings: in vivo, iv, 0.5 h
[28] = species on record: Rattus norvegicus; assay: Biodistribution of radioactivity in rat striatum upon Tail-Vein injection of [11C]-labeled compound after 5 min; type: ADME, organism-based; settings: in vivo, iv
[29] = species on record: Rattus norvegicus; assay: Biodistribution of radioactivity in rat striatum upon Tail-Vein injection of [11C]-labeled compound after 60 min; type: ADME, organism-based; settings: in vivo, iv, 1 h
[30] = target: Sodium-dependent noradrenaline transporter (Homo sapiens, UniProt P23975); assay: In vitro binding affinity on cloned Norepinephrine transporter
Sodium-dependent noradrenaline transporter, sequence (P23975 whole entry): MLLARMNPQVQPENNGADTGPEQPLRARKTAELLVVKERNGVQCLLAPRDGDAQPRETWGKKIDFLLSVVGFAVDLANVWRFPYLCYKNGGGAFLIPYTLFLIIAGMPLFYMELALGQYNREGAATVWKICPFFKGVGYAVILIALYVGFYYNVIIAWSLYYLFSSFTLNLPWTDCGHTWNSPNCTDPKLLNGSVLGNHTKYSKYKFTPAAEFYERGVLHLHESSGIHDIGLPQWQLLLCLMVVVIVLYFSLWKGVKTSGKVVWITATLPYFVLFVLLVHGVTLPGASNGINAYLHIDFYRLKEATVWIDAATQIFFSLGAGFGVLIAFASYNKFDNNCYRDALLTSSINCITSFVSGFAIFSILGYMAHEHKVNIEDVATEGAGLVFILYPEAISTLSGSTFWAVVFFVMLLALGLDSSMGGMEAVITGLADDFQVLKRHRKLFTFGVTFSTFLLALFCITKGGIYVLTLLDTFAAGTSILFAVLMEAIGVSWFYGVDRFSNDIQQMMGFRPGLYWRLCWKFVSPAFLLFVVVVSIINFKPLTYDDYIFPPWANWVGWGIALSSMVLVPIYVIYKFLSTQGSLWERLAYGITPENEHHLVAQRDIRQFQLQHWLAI
In short: (§1)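 Competition binding in triplicate on membranes from cloned human transporters. Buffer 50 mM Tris-Cl pH 7.4 with 150 mM NaCl/5 mM KCl (SERT, NET) or 100 mM NaCl (DAT). Incubated 40 min at 37 °C, then filtered on PEI-soaked GF/B filters. Nonspecific binding set with duloxetine 1 µM (SERT), desipramine 10 µM (NET) or nomifensine 10 µM (DAT). IC50 from nonlinear fit; Ki by Cheng-Prusoff.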

[31] = target: Sodium-dependent serotonin transporter (Homo sapiens, UniProt P31645); assay: In vitro binding affinity on cloned Serotonin transporter
Sodium-dependent serotonin transporter, sequence (P31645 whole entry): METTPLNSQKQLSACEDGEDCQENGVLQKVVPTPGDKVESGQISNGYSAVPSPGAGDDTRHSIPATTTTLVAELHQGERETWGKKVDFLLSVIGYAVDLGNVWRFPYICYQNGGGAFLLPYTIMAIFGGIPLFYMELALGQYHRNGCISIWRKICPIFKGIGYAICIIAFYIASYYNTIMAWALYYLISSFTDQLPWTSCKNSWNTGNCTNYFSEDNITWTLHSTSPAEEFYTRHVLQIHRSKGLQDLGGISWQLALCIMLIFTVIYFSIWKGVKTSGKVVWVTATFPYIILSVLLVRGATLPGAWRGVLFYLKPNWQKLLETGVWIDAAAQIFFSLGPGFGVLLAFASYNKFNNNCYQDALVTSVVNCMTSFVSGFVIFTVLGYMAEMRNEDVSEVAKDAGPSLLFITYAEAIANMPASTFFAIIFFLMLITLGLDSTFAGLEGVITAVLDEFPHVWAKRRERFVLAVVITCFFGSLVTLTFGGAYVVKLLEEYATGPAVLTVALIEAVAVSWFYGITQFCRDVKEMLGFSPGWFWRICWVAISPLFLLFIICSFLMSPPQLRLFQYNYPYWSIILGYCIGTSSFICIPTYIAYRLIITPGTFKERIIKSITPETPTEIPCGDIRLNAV
In short: as §1, with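 “transporters. Radioligands: SERT [3H]paroxetine 0.2 nM with 10.3 µg protein, NET [3H]nisoxetine 1.0 nM with 16.9 µg, DAT [3H]WIN 35,428 1.0 nM with 6.2 µg.” for “transporters.”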

[32] = species on record: Rattus norvegicus; assay: Biodistribution of radioactivity in rat thalamus upon Tail-Vein injection of [11C]-labeled compound after 60 min; type: ADME, organism-based; settings: in vivo, iv, 1 h
[33] = target: Sodium-dependent dopamine transporter (Homo sapiens, UniProt Q01959); assay: In vitro binding affinity on cloned Dopamine transporter
Sodium-dependent dopamine transporter, sequence (Q01959 whole entry): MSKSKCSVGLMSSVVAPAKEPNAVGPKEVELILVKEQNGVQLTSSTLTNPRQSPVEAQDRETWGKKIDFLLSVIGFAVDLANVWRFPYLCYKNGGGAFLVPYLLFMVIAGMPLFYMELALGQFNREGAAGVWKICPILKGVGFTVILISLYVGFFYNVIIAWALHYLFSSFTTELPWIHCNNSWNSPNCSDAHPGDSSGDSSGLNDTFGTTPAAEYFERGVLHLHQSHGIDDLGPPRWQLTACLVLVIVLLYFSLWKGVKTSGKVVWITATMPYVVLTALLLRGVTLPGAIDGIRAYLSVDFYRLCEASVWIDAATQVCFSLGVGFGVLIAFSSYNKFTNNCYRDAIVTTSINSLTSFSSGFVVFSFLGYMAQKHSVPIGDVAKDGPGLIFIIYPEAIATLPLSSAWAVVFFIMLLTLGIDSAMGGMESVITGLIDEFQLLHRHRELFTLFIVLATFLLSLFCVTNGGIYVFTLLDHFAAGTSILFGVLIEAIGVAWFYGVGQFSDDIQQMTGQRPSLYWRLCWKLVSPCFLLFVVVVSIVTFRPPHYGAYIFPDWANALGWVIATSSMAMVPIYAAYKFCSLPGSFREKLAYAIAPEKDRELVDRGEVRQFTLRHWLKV
In short: as §1, with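 “transporters. Radioligands: SERT [3H]paroxetine 0.2 nM with 10.3 µg protein, NET [3H]nisoxetine 1.0 nM with 16.9 µg, DAT [3H]WIN 35,428 1.0 nM with 6.2 µg.” for “transporters.”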

[34] = species on record: Rattus norvegicus; assay: Biodistribution of radioactivity in rat thalamus upon Tail-Vein injection of [11C]-labeled compound after 45 min; type: ADME, organism-based; settings: in vivo, iv, 0.75 h
[35] = species on record: Rattus norvegicus; assay: Biodistribution of radioactivity in rat blood upon Tail-Vein injection of [11C]-labeled compound after 30 min; type: ADME, organism-based; settings: in vivo, iv, 0.5 h
[36] = species on record: Rattus norvegicus; assay: Biodistribution of radioactivity in rat blood upon Tail-Vein injection of [11C]-labeled compound after 45 min; type: ADME, organism-based; settings: in vivo, iv, 0.75 h
[37] = species on record: Rattus norvegicus; assay: Biodistribution of radioactivity in rat cerebellum upon Tail-Vein injection of [11C]-labeled compound after 45 min; type: ADME, organism-based; settings: in vivo, iv, 0.75 h
[38] = species on record: Rattus norvegicus; assay: Biodistribution of radioactivity in rat cortex upon Tail-Vein injection of [11C]-labeled compound after 45 min; type: ADME, organism-based; settings: in vivo, iv, 0.75 h
[39] = species on record: Rattus norvegicus; assay: Biodistribution of radioactivity in rat hippocampus upon Tail-Vein injection of [11C]-labeled compound after 45 min; type: ADME, organism-based; settings: in vivo, iv, 0.75 h
[40] = species on record: Rattus norvegicus; assay: Biodistribution of radioactivity in rat hypothalamus upon Tail-Vein injection of [11C]-labeled compound after 45 min; type: ADME, organism-based; settings: in vivo, iv, 0.75 h
[41] = species on record: Rattus norvegicus; assay: Biodistribution of radioactivity in rat striatum upon Tail-Vein injection of [11C]-labeled compound after 45 min; type: ADME, organism-based; settings: in vivo, iv, 0.75 h

Row | SMILES | T1/2 [1] [min] | logD [2] | ID/g [3] [%] | ID/g [4] [%] | ID/g [5] [%] | ID/g [7] [%] | ID/g [8] [%] | ID/g [9] [%] | ID/g [10] [%] | ID/g [11] [%] | ID/g [12] [%] | ID/g [13] [%] | ID/g [14] [%] | ID/g [15] [%] | ID/g [16] [%] | ID/g [17] [%] | ID/g [18] [%] | ID/g [19] [%] | ID/g [20] [%] | ID/g [21] [%] | other results
1 | CN(C)Cc1ccccc1Sc1ccc(C(F)(F)F)cc1N | 32.3 | 3.77 | 1.06 | 1.07 | 0.21 | 0.35 | 0.12 | 0.7 | 0.47 | 0.92 | 0.28 | 1.06 | 0.98 | 1.07 | 1.09 | 0.69 | 0.91 | 0.88 | 0.92 | 0.75 | ID/g [6]: 0.21%; ID/g [22]: 1.17%; ID/g [23]: 1.23%; ID/g [24]: 1.02%; ID/g [25]: 0.99%; ID/g [26]: 1.02%; ID/g [27]: 0.99%; ID/g [28]: 1.05%; ID/g [29]: 0.72%; pKi [30]: 5.92; pKi [31]: 9.48; ID/g [32]: 0.89%; pKi [33]: 5.69
2 | COc1ccc(Sc2ccccc2CN(C)C)c(N)c1 | 18.8 | 2.83 | 1.13 | 0.83 | 0.17 | 0.3 | 0.07 | 0.52 | 0.27 | 0.8 | 0.1 | 1.11 | 0.7 | 1.12 | 1.37 | 0.36 | 0.98 | 0.74 | 1.09 | 0.38 | ID/g [34]: 0.71%; ID/g [35]: 0.13%; ID/g [36]: 0.1%; ID/g [37]: 0.2%; ID/g [38]: 0.54%; ID/g [39]: 0.56%; ID/g [22]: 1.31%; ID/g [23]: 1.08%; ID/g [40]: 0.89%; ID/g [24]: 1.22%; ID/g [25]: 0.63%; ID/g [26]: 1.07%; ID/g [27]: 0.76%; ID/g [41]: 0.58%; ID/g [28]: 1.19%; ID/g [29]: 0.38%; pKi [30]: 5.70; pKi [31]: 8.72; ID/g [32]: 0.48%; pKi [33]: 5.58
